From PMC3504124 (Journal of the American Chemical Society, 2012)
Each block holds one molecule with its values, some of them ahead of it.

Experiments:
SET7/9 = target: T1, SET7/9 (Homo sapiens, UniProt Q8WTS6); assay: Filter-paper methylation assay, IC50 against SET7/9; type: biochemical
T1 sequence (Q8WTS6 1-366): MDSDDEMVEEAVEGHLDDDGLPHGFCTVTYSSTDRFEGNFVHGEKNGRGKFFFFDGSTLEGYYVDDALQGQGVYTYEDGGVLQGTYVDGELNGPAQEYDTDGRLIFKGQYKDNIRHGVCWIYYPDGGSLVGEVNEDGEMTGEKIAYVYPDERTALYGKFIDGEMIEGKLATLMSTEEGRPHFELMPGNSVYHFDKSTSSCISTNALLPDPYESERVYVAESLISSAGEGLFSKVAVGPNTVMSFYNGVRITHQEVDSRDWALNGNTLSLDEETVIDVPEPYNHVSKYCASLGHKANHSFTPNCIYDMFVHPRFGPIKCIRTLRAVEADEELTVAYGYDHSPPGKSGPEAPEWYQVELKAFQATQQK
Method in brief: (§1)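 Radiometric filter-paper assay: the methyl group from [3H-Me]-SAM is transferred to a peptide substrate, the peptide is captured by filter binding, and radioactivity is counted by scintillation. For SETD2, both SAM and peptide were below their Km. IC50 was obtained by fitting percent inhibition against inhibitor concentration.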

SETD2 [1] = target: T2, SETD2 (Homo sapiens, UniProt Q9BYW2); assay: Filter-paper methylation assay with [3H-Me]-SAM, IC50 against SETD2; type: biochemical; details: for preference to SETD2 over other examined methyltransferases: panel of 15 human methyltransferases
T2 sequence (Q9BYW2 1347-1711): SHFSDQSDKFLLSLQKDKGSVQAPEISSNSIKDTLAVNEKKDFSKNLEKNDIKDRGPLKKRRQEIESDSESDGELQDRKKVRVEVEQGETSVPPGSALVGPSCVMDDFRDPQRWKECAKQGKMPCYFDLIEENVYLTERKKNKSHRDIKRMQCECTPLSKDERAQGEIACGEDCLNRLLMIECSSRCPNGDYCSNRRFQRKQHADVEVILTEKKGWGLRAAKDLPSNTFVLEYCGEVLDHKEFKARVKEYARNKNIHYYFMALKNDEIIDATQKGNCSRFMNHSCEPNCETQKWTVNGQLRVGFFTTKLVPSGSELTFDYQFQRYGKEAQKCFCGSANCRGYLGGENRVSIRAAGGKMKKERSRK
Method in brief: as §1

PRMT1 = PRMT1 (Homo sapiens, UniProt Q99873); assay: Filter-paper methylation assay, IC50 against PRMT1; type: biochemical; details: read-out: IC50 for PRMT1
PRMT1, sequence (Q99873 10-352 isoform Q99873-3): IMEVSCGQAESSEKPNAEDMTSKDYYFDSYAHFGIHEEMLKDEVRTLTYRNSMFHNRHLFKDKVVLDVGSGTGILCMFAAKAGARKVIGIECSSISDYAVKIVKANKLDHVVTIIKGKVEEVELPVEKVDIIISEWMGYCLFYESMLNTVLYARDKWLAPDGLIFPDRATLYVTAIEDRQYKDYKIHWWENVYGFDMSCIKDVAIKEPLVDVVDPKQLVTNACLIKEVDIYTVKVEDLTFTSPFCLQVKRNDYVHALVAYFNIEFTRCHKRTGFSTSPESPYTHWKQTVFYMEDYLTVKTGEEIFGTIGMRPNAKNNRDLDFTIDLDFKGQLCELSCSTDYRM
Method in brief: as §1

SET8 = target: T3, SET8 (Homo sapiens, UniProt Q9NQR1); assay: Filter-paper methylation assay, IC50 against SET8; type: biochemical; details: read-out: IC50 for SET8
T3 sequence (Q9NQR1 232-393 limits assumed): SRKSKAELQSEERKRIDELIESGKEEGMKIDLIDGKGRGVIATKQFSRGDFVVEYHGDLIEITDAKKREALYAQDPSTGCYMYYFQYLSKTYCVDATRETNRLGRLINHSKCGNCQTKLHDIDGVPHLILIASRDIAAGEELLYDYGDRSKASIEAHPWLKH
Method in brief: as §1

G9a = target: T4, G9a (Homo sapiens, UniProt Q96KQ7); assay: Filter-paper methylation assay, IC50 against G9a; type: biochemical; details: read-out: IC50 for G9a
T4 sequence (Q96KQ7 913-1193): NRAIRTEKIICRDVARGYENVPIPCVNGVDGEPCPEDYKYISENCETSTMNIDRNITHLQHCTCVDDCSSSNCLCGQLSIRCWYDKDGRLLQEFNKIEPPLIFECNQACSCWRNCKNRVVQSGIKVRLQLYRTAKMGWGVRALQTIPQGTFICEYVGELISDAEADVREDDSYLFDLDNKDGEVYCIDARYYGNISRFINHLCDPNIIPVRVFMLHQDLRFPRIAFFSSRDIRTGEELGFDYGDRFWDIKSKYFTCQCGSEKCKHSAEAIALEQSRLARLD

GLP = target: T5, GLP (Homo sapiens, UniProt Q9H9B1); assay: Filter-paper methylation assay, IC50 against GLP; type: biochemical; details: read-out: IC50 for GLP
T5 sequence (Q9H9B1 982-1266): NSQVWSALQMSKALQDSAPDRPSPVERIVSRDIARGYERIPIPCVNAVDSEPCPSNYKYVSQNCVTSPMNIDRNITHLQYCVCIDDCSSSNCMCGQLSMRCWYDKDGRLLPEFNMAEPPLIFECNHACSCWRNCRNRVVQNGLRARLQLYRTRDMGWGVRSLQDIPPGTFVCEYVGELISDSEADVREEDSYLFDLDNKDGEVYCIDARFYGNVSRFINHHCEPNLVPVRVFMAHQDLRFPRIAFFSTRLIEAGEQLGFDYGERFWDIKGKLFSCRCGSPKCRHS
Method in brief: as §1

SETD2 [2] = target: T2, SETD2; assay: Kinetics analysis of SETD2-catalyzed methylation; type: biochemical
CARM1 = target: T6, CARM1 (Homo sapiens, UniProt Q86X55); assay: Filter-paper methylation assay, IC50 against CARM1; type: biochemical; details: read-out: IC50 for CARM1
T6 sequence (Q86X55 19-608): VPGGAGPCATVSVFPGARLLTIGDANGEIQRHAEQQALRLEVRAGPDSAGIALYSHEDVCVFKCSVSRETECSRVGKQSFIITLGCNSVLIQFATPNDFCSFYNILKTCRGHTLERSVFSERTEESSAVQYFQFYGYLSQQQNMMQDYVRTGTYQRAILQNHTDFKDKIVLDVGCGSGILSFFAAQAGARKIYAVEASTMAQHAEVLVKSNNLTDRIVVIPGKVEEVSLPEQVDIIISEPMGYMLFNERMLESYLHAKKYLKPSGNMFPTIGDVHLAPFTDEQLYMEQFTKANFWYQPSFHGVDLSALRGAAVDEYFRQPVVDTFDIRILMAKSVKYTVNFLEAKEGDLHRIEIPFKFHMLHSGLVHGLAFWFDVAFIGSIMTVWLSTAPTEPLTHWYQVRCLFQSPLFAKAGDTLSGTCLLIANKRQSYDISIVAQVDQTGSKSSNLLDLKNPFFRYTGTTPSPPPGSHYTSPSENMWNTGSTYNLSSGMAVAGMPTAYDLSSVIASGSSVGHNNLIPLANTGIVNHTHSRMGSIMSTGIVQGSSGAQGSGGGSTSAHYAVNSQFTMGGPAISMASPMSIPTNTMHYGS

SUV39H2 = assay: Filter-paper methylation assay, potency against SUV39H2; type: biochemical, human
Method in brief: as §1

DOT1L = details: read-out: in vitro IC50 on DOT1L; cited from earlier work

Structure (SMILES): CCCNC(CCC(N)C(=O)O)C[C@H]1O[C@@H](n2cnc3c(N)ncnc32)[C@H](O)[C@@H]1O (stereo partly shown) [3c, N-propyl sinefungin]
- IC50 (SET7/9; read-out: IC50 for SET7/9): 2200 ± 400 nM
- preference to SETD2 over other examined methyltransferases (SETD2 [1]): 2~200 fold
- IC50 (PRMT1): 9500 ± 400 nM
- IC50 (SET8): > 100000 nM
- IC50 (G9a): > 100000 nM
- IC50 (GLP): > 100000 nM
- enhancement of Kd by presence of SETD2's substrate (SETD2 [2]): 8 fold
- β (SETD2 [2]; factor by which binding of inhibitor or substrate affects binding of the other): 0.12 ± 0.01
- IC50 (SETD2 [2]; read-out: calculated IC50 against SETD2, calculated from kinetic constants): 600 nM
- Kd (SETD2 [2]; read-out: βKd to bind SETD2, presence of substrate): 43 ± 4 nM
- mechanism of inhibition versus peptide substrate (SETD2 [2]; varied inhibitor, fixed SAM (0.8 μM)): noncompetitive
- mechanism of inhibition versus SAM cofactor (SETD2 [2]; varied inhibitor, fixed substrate (4 μM)): competitive
- IC50 (CARM1): 2960 ± 300 nM

- drop in potency from 3c to 3d on SET7/9 (SET7/9): 10~50 fold
- potency against SETD2 relative to sinefungin 2, 3a and 3b (SETD2 [1]; fold higher potency): more than 10 fold
- preference to SETD2 over other examined methyltransferases (SETD2 [1]): 10~100 fold
Structure (SMILES): Nc1ncnc2c1ncn2[C@@H]1O[C@H](C[C@H](CC[C@H](N)C(=O)O)NCc2ccccc2)[C@@H](O)[C@H]1O [3d, N-benzyl sinefungin]
- drop in potency from 3c to 3d on SUV39H2 (SUV39H2): 10~50 fold

- Km (SETD2 [2]; read-out: Km,SAM of SETD2, absence of Pr-SNF): 1.21 ± 0.05 µM
Structure (SMILES): C[S+](CC[C@H](N)C(=O)[O-])C[C@H]1O[C@@H](n2cnc3c(N)ncnc32)[C@H](O)[C@@H]1O (stereo partly shown) [SAM, S-adenosylmethionine, reference compound]
